Assay results taken from ChEMBL document CHEMBL4364265, “Oridonin derivatives as potential anticancer drug candidates triggering apoptosis through mitochondrial pathway in the liver cancer cells” (Eur J Med Chem, 2019).
Activity calls are given as the source filed them. The calls are words filed in the database; no cut-off is given here.

How the values were obtained:
PLC-PRF-5 [1] = assay: Induction of apoptosis in human PLC/PRF/5 cells assessed as increase in cytochrome c protein expression level at 0.25 to 1.25 uM incubated for 24 hrs by Western blot analysis; format: functional, cell-based
How it was run: (§1)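 Cells were treated 24 h in DMEM with 0, 0.25, 0.5, 1.0 or 1.25 µM compound. Adherent and floating cells were lysed in RIPA on ice and protein measured by BCA. Equal protein was run on 7.5–12.5% SDS-PAGE and transferred to PVDF. Membranes were blocked in 5% milk/PBST, incubated with primary antibody overnight at 4 °C, and detected by ECL.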

HepG2 [2] = assay: Induction of apoptosis in human HepG2 cells assessed as live cells at 0.25 uM incubated for 24 hrs by annexin V staining based cell counting method (reference value: 87.35%); format: functional
PLC-PRF-5 [3] = assay: Induction of apoptosis in human PLC/PRF/5 cells assessed as upregulation of Bax protein expression level incubated for 24 hrs by Western blot analysis; format: functional, cell-based; how it was run: as §1
PLC-PRF-5 [4] = assay: Induction of cell cycle arrest in human PLC/PRF/5 cells assessed as accumulation at G2 phase at 0.5 uM incubated for 24 hrs by PI staining based flow cytometric analysis (reference value: 18.05%); format: functional
PLC-PRF-5 [5] = assay: Induction of apoptosis in human PLC/PRF/5 cells assessed as live cells at 0.5 uM incubated for 24 hrs by annexin V staining based cell counting method (reference value: 88.95%); format: functional
[6] = Selectivity index, ratio of IC50 for human LO2 cells to IC50 for human PLC/PRF/5 cells
How it was run: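 L-O2 and PLC/PRF/5 cells were grown in DMEM with 10% FBS at 37 °C and 5% CO₂. For CCK-8 proliferation, 10,000 cells per well were pre-incubated 24 h, then exposed to compound in DMSO for 72 h. CCK-8 was added for 4 h and A450 read. IC50 came from dose–response curves; SI is IC50(L-O2)/IC50(PLC/PRF/5).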

PLC-PRF-5 [7] = assay: Induction of apoptosis in human PLC/PRF/5 cells assessed as upregulation of cleaved caspase 3 protein expression level incubated for 24 hrs by Western blot analysis; format: functional, cell-based
How it was run: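 After 24 h exposure (0, 0.25, 0.5, 1.0 and 1.25 µM), adherent plus floating cells collected, lysed in RIPA on ice 30 min, protein quantified by BCA; equal protein run on 7.5–12.5% SDS gels, transferred to PVDF, blocked 30 min in 5% milk/PBST, primary antibody overnight at 4 °C, ECL detection.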

HepG2 [8] = assay: Induction of cell cycle arrest in human HepG2 cells assessed as accumulation at G2 phase at 1 uM incubated for 24 hrs by PI staining based flow cytometric analysis (reference value: 25.55%); format: functional
PLC-PRF-5 [9] = assay: Induction of apoptosis in human PLC/PRF/5 cells assessed as necrotic cells at 0.25 uM incubated for 24 hrs by annexin V staining based cell counting method (reference value: 0.59%); format: functional
[10] = Half life in human plasma measured for 5 to 120 mins by LC-MS/MS analysis; format: ADME, cell-free
How it was run: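 Compound at an initial 5000 ng/mL was incubated in human plasma at 37 °C. 100 µL aliquots were taken at 0–120 min and extracted with methanol plus tyrosine internal standard, then centrifuged and filtered. Extracts were analysed by LC-MS/MS on a triple-quadrupole instrument with ESI.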

HepG2 [11] = assay: Induction of apoptosis in human HepG2 cells assessed as shrunken chromatin at 0.25 to 1 uM incubated for 24 hrs by Hoechst 33258 dye based fluorescence microscopic method; format: functional, cell-based
How it was run: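 About 2 × 10^4 cells per well were plated overnight and treated 24 h with 0, 0.25, 0.5 or 1 µM compound. Cells were fixed in 4% paraformaldehyde for 30 min at room temperature, stained with 20 µg/mL Hoechst 33258 for 20 min at 37 °C, and imaged by fluorescence microscopy.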

HepG2 [12] = assay: Induction of apoptosis in human HepG2 cells assessed as late apoptotic cells at 0.5 uM incubated for 24 hrs by annexin V staining based cell counting method (reference value: 5.65%); format: functional
HepG2 [13] = assay: Induction of cell cycle arrest in human HepG2 cells assessed as accumulation at G2 phase at 0.25 uM incubated for 24 hrs by PI staining based flow cytometric analysis (reference value: 25.55%); format: functional
PLC-PRF-5 [14] = assay: Induction of ROS generation in human PLC/PRF/5 cells by DCFH-DA staining-based flow cytometric analysis; format: functional, cell-based
How it was run: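 Cells were treated with 0, 0.25, 0.5 or 1 µM compound, stained with 10 µM DCFH-DA for 20 min at 37 °C, washed three times, resuspended in PBS and read by flow cytometry. Data are mean ± SD of three independent experiments.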

PLC-PRF-5 [15] = assay: Inhibition of colony formation in human PLC/PRF/5 cells assessed as decrease in colony size at 0.1 to 1 uM incubated for 10 days by crystal violet staining based microscopic method
PLC-PRF-5 [16] = assay: Induction of cell cycle arrest in human PLC/PRF/5 cells assessed as accumulation at S phase at 1 uM incubated for 24 hrs by PI staining based flow cytometric analysis (reference value: 42.03%); format: functional
HepG2 [17] = assay: Induction of apoptosis in human HepG2 cells assessed as live cells at 0.5 uM incubated for 24 hrs by annexin V staining based cell counting method (reference value: 87.35%); format: functional
HepG2 [18] = assay: Induction of apoptosis in human HepG2 cells assessed as down regulation of Bcl2 protein expression level incubated for 24 hrs by Western blot analysis; format: functional, cell-based; how it was run: as §1
HepG2 [19] = assay: Induction of apoptosis in human HepG2 cells assessed as upregulation of cleaved PARP protein expression level incubated for 24 hrs by Western blot analysis; format: functional, cell-based; how it was run: as §1
PLC-PRF-5 [20] = assay: Inhibition of colony formation in human PLC/PRF/5 cells at 0.5 uM incubated for 10 days by crystal violet staining based microscopic method relative to control; format: functional; conditions: PLC-PRF-5, 240 h
How it was run: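 Five hundred cells plated per 30 mm dish and left 12 h. Medium with compound was added (0, 0.1, 0.5, 1 µM) or DMSO as negative control, and cells grew 10 days. Colonies were fixed in methanol 15 min, stained with 0.1% crystal violet 15 min, photographed and counted. Colony size was checked by microscope. Relative colony number is mean ± SD of ≥3 independent experiments.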

PLC-PRF-5 [21] = assay: Induction of apoptosis in human PLC/PRF/5 cells assessed as necrotic cells at 0.5 uM incubated for 24 hrs by annexin V staining based cell counting method (reference value: 0.59%); format: functional
PLC-PRF-5 [22] = assay: Induction of apoptosis in human PLC/PRF/5 cells assessed as live cells at 1 uM incubated for 24 hrs by annexin V staining based cell counting method (reference value: 88.95%); format: functional
PLC-PRF-5 [23] = assay: Induction of apoptosis in human PLC/PRF/5 cells assessed as late apoptotic cells at 0.25 uM incubated for 24 hrs by annexin V staining based cell counting method (reference value: 4.81%); format: functional
PLC-PRF-5 [24] = assay: Induction of apoptosis in human PLC/PRF/5 cells assessed as early apoptotic cells at 0.25 uM incubated for 24 hrs by annexin V staining based cell counting method (reference value: 5.65%); format: functional
PLC-PRF-5 [25] = assay: Induction of apoptosis in human PLC/PRF/5 cells assessed as down regulation of Bcl2 protein expression level incubated for 24 hrs by Western blot analysis; format: functional, cell-based; how it was run: as §1

## C=C1C(=O)[C@]23[C@H](OC(=O)/C=C/c4ccc(OC)cc4)[C@H]1CC[C@H]2[C@@]12CO[C@]3(O)[C@@H](O)[C@@H]1C(C)(C)CC[C@@H]2O
PLC-PRF-5 [1]
  Activity: Active
HepG2 [2]
  Activity: 81.95%
PLC-PRF-5 [3]
  Activity: Dose-dependent effect
PLC-PRF-5 [4]
  Activity: 13.58%
PLC-PRF-5 [5]
  Activity: 64.3%
[6]
  Ratio IC50: 1.8
PLC-PRF-5 [7]
  Activity: Dose-dependent effect
HepG2 [8]
  Activity: 22.67%
PLC-PRF-5 [9]
  Activity: 0.91%
[10]
  half-life: 2 h
HepG2 [11]
  Activity: Active
HepG2 [12]
  Activity: 7.55%
HepG2 [13]
  Activity: 24.78%
PLC-PRF-5 [14]
  Activity: Dose-dependent effect
PLC-PRF-5 [15]
  inhibition: Active
PLC-PRF-5 [16]
  Activity: 43.13%
HepG2 [17]
  Activity: 77.75%
HepG2 [18]
  Activity: Dose-dependent effect
HepG2 [19]
  Activity: Dose-dependent effect
PLC-PRF-5 [20]
  inhibition at 0.5 µM: 100%
PLC-PRF-5 [21]
  Activity: 0.82%
PLC-PRF-5 [22]
  Activity: 33.5%
PLC-PRF-5 [23]
  Activity: 9.14%
PLC-PRF-5 [24]
  Activity: 9.43%
PLC-PRF-5 [25]
  Activity: Dose-dependent effect
